In ChEMBL document CHEMBL1132488, “On the bioactive conformation of NAN-190 (1) and MP3022 (2), 5-HT(1A) receptor antagonists” (J Med Chem, 1999):
One block for each compound: values may come before it.

Legend:
Rattus norvegicus [1] = species: Rattus norvegicus; test: Effect on 8-OH-DAPT- induced behavioral syndrome(FT: forepaw treading) by the compound in reserpine pretreated rats at a dose of 8; FT mean score; type: functional
Summary of the method: (§1)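 Reserpinized male Wistar rats (reserpine 1 mg/kg sc, 18 h before), groups of 6. Compound given ip in 1% Tween 80 60 min before 8-OH-DPAT 5 mg/kg sc. FBP/FT rated 0–3 at 3, 6, 9, 12 and 15 min after agonist, summed (max 15). Mean ± SEM; Newman–Keuls test; ED50 with range.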

Rattus norvegicus [2] = test: Induction of LLR(lower lip retraction) by the compound in rats at a dose of 4 mg/kg; LLR score; type: functional
Summary of the method: (§2)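 Male Wistar rats, groups of 6, given compound alone ip as 1% Tween 80 suspension. Lower incisor visibility scored 0/0.5/1 at 15, 30 and 45 min after dosing, summed (max 3 per rat). Mean ± SEM versus vehicle, Newman–Keuls test; ED50 with range.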

Rattus norvegicus [3] = species: Rattus norvegicus; test: Induction of behavioral syndrome(FT: forepaw treading) by the compound in reserpine pretreated rats at a dose of 16; FT mean score; type: functional
Summary of the method: (§3)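 Male Wistar rats (260–300 g) were given reserpine 1 mg/kg sc in saline 18 h before testing. Test compound was then given alone ip as a 1% Tween 80 suspension (2 mL/kg). FBP and FT were each scored 0–3 and summed (maximum 15). n=6 per group; mean ± SEM; Newman–Keuls test.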

Rattus norvegicus [4] = species: Rattus norvegicus; test: Induction of behavioral syndrome(FBP: flat body posture) by the compound in reserpine pretreated rats at a dose of 8; FBP mean score; type: functional; summary of the method: as §3
Rattus norvegicus [5] = species: Rattus norvegicus; test: Effect on 8-OH-DAPT- induced behavioral syndrome(FBP: flat body posture) by the compound in reserpine pretreated rats at a dose of 8; FBP mean score; type: functional; summary of the method: as §1
Rattus norvegicus [6] = species: Rattus norvegicus; test: Induction of behavioral syndrome(FT: forepaw treading) by the compound in reserpine pretreated rats at a dose of 32; FT mean score; type: functional; summary of the method: as §3
Rattus norvegicus [7] = species: Rattus norvegicus; test: Effect on 8-OH-DAPT- induced behavioral syndrome(FBP: flat body posture) by the compound in reserpine pretreated rats at a dose of 16; FBP mean score; type: functional; summary of the method: as §1
[8] = target: T1, 5-hydroxytryptamine receptor 1A (Rattus norvegicus, UniProt P19327); test: Ability to displace [3H]8-OH-DPAT from 5-hydroxytryptamine 1A receptor
T1 sequence (P19327 whole entry): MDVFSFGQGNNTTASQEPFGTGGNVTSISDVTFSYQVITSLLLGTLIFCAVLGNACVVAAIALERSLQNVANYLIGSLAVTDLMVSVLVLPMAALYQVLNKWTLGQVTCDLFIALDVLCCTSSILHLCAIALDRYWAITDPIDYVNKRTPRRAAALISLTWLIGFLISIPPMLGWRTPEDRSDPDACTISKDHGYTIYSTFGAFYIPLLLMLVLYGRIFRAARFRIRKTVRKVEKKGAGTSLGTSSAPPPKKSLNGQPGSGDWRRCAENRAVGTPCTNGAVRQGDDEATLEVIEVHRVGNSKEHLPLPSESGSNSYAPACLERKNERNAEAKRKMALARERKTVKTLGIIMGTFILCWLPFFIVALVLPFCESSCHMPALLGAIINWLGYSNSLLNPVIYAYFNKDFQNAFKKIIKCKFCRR
Summary of the method: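 Rat hippocampal membranes, [3H]8-OH-DPAT radioligand. Ki from at least three competition experiments, each with 10–14 drug concentrations run in triplicate. Ki calculated with the Cheng–Prusoff equation.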

Rattus norvegicus [9] = species: Rattus norvegicus; test: Effect on 8-OH-DAPT- induced behavioral syndrome(FT: forepaw treading) by the compound in reserpine pretreated rats at a dose of 16; FT mean score; type: functional; summary of the method: as §1
Rattus norvegicus [10] = species: Rattus norvegicus; test: Dose Inducing behavioral syndrome(FT: forepaw treading) by the compound in reserpine pretreated rats; type: functional
Summary of the method: (§4)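 Male Wistar rats (260–300 g), groups of 6, given reserpine 1 mg/kg sc 18 h before test. Compounds given ip as 1% Tween 80 suspension. FBP and FT rated 0–3 in 45-s sessions every 3 min, starting 3 min after dosing. Score summed over 5 periods (max 15 per symptom). Mean ± SEM; Newman–Keuls test.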

Rattus norvegicus [11] = species: Rattus norvegicus; test: Effect on 8-OH-DAPT- induced behavioral syndrome(FT: forepaw treading) by the compound in reserpine pretreated rats at a dose of 32; FT mean score; type: functional; summary of the method: as §1
Rattus norvegicus [12] = test: Induction of LLR(lower lip retraction) by the compound in rats at a dose of 2 mg/kg; LLR score; type: functional; summary of the method: as §2
Rattus norvegicus [13] = species: Rattus norvegicus; test: Induction of behavioral syndrome(FBP: flat body posture) by the compound in reserpine pretreated rats at a dose of 16; FBP mean score; type: functional; summary of the method: as §4
Rattus norvegicus [14] = species: Rattus norvegicus; test: Induction of behavioral syndrome(FBP: flat body posture) by the compound in reserpine pretreated rats at a dose of 32; FBP mean score; type: functional; summary of the method: as §3
Rattus norvegicus [15] = species: Rattus norvegicus; test: Effect on 8-OH-DAPT- induced behavioral syndrome(FBP: flat body posture) by the compound in reserpine pretreated rats at a dose of 32; FBP mean score; type: functional; summary of the method: as §1
Rattus norvegicus [16] = species: Rattus norvegicus; test: Dose Inducing behavioral syndrome(FBP: flat body posture) by the compound in reserpine pretreated rats; type: functional; summary of the method: as §4
Rattus norvegicus [17] = species: Rattus norvegicus; test: Induction of behavioral syndrome(FT: forepaw treading) by the compound in reserpine pretreated rats at a dose of 8; FT mean score; type: functional; summary of the method: as §3
Rattus norvegicus [18] = test: Induction of LLR(lower lip retraction) by the compound in rats at a dose of 8 mg/kg; LLR score; type: functional; summary of the method: as §2
Rattus norvegicus [19] = species: Rattus norvegicus; test: Effective dose of the required to induce LLR(lower lip retraction); type: functional; summary of the method: as §2
Rattus norvegicus [20] = species: Rattus norvegicus; test: Effect on 8-OH-DAPT- induced behavioral syndrome(FT: forepaw treading) by the compound in reserpine pretreated rats at a dose of 8.; type: functional; summary of the method: as §1
Rattus norvegicus [21] = test: Induction of LLR(lower lip retraction) by the compound in rats at a dose of 4 mg/kg; type: functional; summary of the method: as §2
Rattus norvegicus [22] = species: Rattus norvegicus; test: Dose Inducing behavioral syndrome(FT: forepaw treading) by the compound in reserpine pretreated rats.; type: functional; summary of the method: as §4
Rattus norvegicus [23] = test: Effect on 8-OH-DPAT-Induced LLR(lower lip retraction) in rats at a dose of 2 mg/kg; type: functional
Summary of the method: (§5)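 Male Wistar rats, groups of 6. Compound given ip in 1% Tween 80 45 min before 8-OH-DPAT 1 mg/kg sc. Lower incisor visibility scored 0/0.5/1 at 15, 30 and 45 min after agonist, summed (max 3). Mean ± SEM; Newman–Keuls test; ED50 with range.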

Rattus norvegicus [24] = species: Rattus norvegicus; test: Induction of behavioral syndrome(FT: forepaw treading) by the compound in reserpine pretreated rats at a dose of 4.; type: functional; summary of the method: as §3
Rattus norvegicus [25] = test: Effect on 8-OH-DPAT-Induced LLR(lower lip retraction) in rats at a dose of 4 mg/kg; type: functional; summary of the method: as §5
Rattus norvegicus [26] = species: Rattus norvegicus; test: Dose inhibiting 8-OH-DPAT-induced behavioral syndrome(FBP: flat body posture) by the compound in reserpine pretreated rats.
Rattus norvegicus [27] = species: Rattus norvegicus; test: Effect on 8-OH-DAPT- induced behavioral syndrome(FT: forepaw treading) by the compound in reserpine pretreated rats at a dose of 4.; type: functional; summary of the method: as §1
Rattus norvegicus [28] = species: Rattus norvegicus; test: Induction of behavioral syndrome(FBP: flat body posture) by the compound in reserpine pretreated rats at a dose of 4.; type: functional; summary of the method: as §3
Rattus norvegicus [29] = species: Rattus norvegicus; test: Effect on 8-OH-DAPT- induced behavioral syndrome(FT: forepaw treading) by the compound in reserpine pretreated rats at a dose of 2.; type: functional
Rattus norvegicus [30] = test: Induction of LLR(lower lip retraction) by the compound in rats at a dose of 2 mg/kg; type: functional; summary of the method: as §2
Rattus norvegicus [31] = species: Rattus norvegicus; test: Effect on 8-OH-DAPT- induced behavioral syndrome(FT: forepaw treading) by the compound in reserpine pretreated rats at a dose of.1; type: functional
Rattus norvegicus [32] = test: Effect on 8-OH-DPAT-Induced LLR(lower lip retraction) in rats at a dose of 1 mg/kg; type: functional; summary of the method: as §5
Rattus norvegicus [33] = species: Rattus norvegicus; test: Effect on 8-OH-DAPT- induced behavioral syndrome(FBP: flat body posture) by the compound in reserpine pretreated rats at a dose of 4.; type: functional; summary of the method: as §1
Rattus norvegicus [34] = species: Rattus norvegicus; test: Induction of behavioral syndrome(FBP: flat body posture) by the compound in reserpine pretreated rats at a dose of 8.; type: functional; summary of the method: as §3
Rattus norvegicus [35] = species: Rattus norvegicus; test: Induction of behavioral syndrome(FT: forepaw treading) by the compound in reserpine pretreated rats at a dose of 2.; type: functional
Rattus norvegicus [36] = test: Induction of LLR(lower lip retraction) by the compound in rats at a dose of 1 mg/kg; type: functional; summary of the method: as §2
Rattus norvegicus [37] = species: Rattus norvegicus; test: Effect on 8-OH-DAPT- induced behavioral syndrome(FBP: flat body posture) by the compound in reserpine pretreated rats at a dose of 2.; type: functional
Rattus norvegicus [38] = species: Rattus norvegicus; test: Induction of behavioral syndrome(FBP: flat body posture) by the compound in reserpine pretreated rats at a dose of.1; type: functional
Rattus norvegicus [39] = species: Rattus norvegicus; test: Induction of behavioral syndrome(FBP: flat body posture) by the compound in reserpine pretreated rats at a dose of 2.; type: functional; summary of the method: as §4
Rattus norvegicus [40] = species: Rattus norvegicus; test: Effect on 8-OH-DAPT- induced behavioral syndrome(FBP: flat body posture) by the compound in reserpine pretreated rats at a dose of 8.; type: functional; summary of the method: as §1
Rattus norvegicus [41] = species: Rattus norvegicus; test: Induction of behavioral syndrome(FT: forepaw treading) by the compound in reserpine pretreated rats at a dose of 8.; type: functional; summary of the method: as §3
Rattus norvegicus [42] = species: Rattus norvegicus; test: Effect on 8-OH-DAPT- induced behavioral syndrome(FBP: flat body posture) by the compound in reserpine pretreated rats at a dose of.1; type: functional
Rattus norvegicus [43] = species: Rattus norvegicus; test: Effective dose of the required to inhibit symptoms produced by 8-OH-DPAT; type: functional; summary of the method: as §1
Rattus norvegicus [44] = species: Rattus norvegicus; test: Induction of behavioral syndrome(FT: forepaw treading) by the compound in reserpine pretreated rats at a dose of.1; type: functional

Ki [8]: 50 nM
SMILES: O=C1[C@H]2CCCC[C@H]2C(=O)N1CCCCN1CCc2ccccc2C1
FT mean score (Rattus norvegicus [1]): 9.8
LLR score (Rattus norvegicus [2]): 1.9
FT mean score (Rattus norvegicus [3]): 0.2
FBP mean score (Rattus norvegicus [4]): 0.1
FBP mean score (Rattus norvegicus [5]): 14.6
FT mean score (Rattus norvegicus [6]): 0.2
FBP mean score (Rattus norvegicus [7]): 13.3
FT mean score (Rattus norvegicus [9]): 7.7
ED50 (Rattus norvegicus [10]): 17 mg/kg
FT mean score (Rattus norvegicus [11]): 6
LLR score (Rattus norvegicus [12]): 1
FBP mean score (Rattus norvegicus [13]): 2.3
FBP mean score (Rattus norvegicus [14]): 3.7
FBP mean score (Rattus norvegicus [15]): 11.7
ED50 (Rattus norvegicus [16]): > 32 mg/kg
FT mean score (Rattus norvegicus [17]): 0.1
LLR score (Rattus norvegicus [18]): 2.5
ED50 (Rattus norvegicus [19]): 3.9 mg/kg

SMILES: COc1ccccc1N1CCN(CCCCN2C(=O)c3ccccc3C2=O)CC1 [NAN-190]
FT mean score (Rattus norvegicus [20]): 1.8
LLR score (Rattus norvegicus [21]): 0.1
ED50 (Rattus norvegicus [22]): 2.5 mg/kg
LLR score (Rattus norvegicus [23]): 1.4
FT mean score (Rattus norvegicus [24]): 0.2
LLR score (Rattus norvegicus [25]): 0.6
ED50 (Rattus norvegicus [26]): 2 mg/kg
FT mean score (Rattus norvegicus [27]): 6.2
FBP mean score (Rattus norvegicus [28]): 0.1
FT mean score (Rattus norvegicus [29]): 5.7
LLR score (Rattus norvegicus [30]): 0.1
FT mean score (Rattus norvegicus [31]): 10.8
LLR score (Rattus norvegicus [32]): 1.7
FBP mean score (Rattus norvegicus [33]): 2.3
FBP mean score (Rattus norvegicus [34]): 0.2
FT mean score (Rattus norvegicus [35]): 0.2
LLR score (Rattus norvegicus [36]): 0.1
FBP mean score (Rattus norvegicus [37]): 6
FBP mean score (Rattus norvegicus [38]): 0.1
FBP mean score (Rattus norvegicus [39]): 0.2
FBP mean score (Rattus norvegicus [40]): 2.3
FT mean score (Rattus norvegicus [41]): 0.1
FBP mean score (Rattus norvegicus [42]): 12.4
ED50 (Rattus norvegicus [43]): 1.7 mg/kg
FT mean score (Rattus norvegicus [44]): 0.1
